Reference: ChEMBL document CHEMBL1127374, “Synthesis and antiviral (HIV-1, HBV) activities of 5-halo-6-methoxy(or azido)-5,6-dihydro-3'-fluoro-3'-deoxythymidine diastereomers. Potential prodrugs to 3'-fluoro-3'-deoxythymidine” (J Med Chem, 1994)
pEC50, pIC50: −log10 of the molar value.

What was measured:
CCRF-CEM [1] = assay: Tested for in vitro drug concentration which results in 50% survival of uninfected untreated control CEM cells; assay type: functional, cell-based; details: Homo sapiens
Method in brief: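 Uninfected CEM T4 lymphocytes exposed to the test compound alongside the anti-HIV protection assay, with an AZT control run concurrently. IC50 is the concentration giving 50% survival relative to uninfected untreated control cells.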

CCRF-CEM [2] = assay: Tested for in vitro drug concentration which produces 50% survival of HIV-1 infected CEM cells relative to uninfected untreated controls; assay type: functional, cell-based; details: Homo sapiens
Method in brief: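 CEM T4 lymphocytes infected with small amounts of HIV-1, so that a complete replication cycle is needed for cell killing. Protection from cytolysis measured. EC50 is the concentration giving 50% survival of infected cells relative to uninfected untreated controls. AZT-treated positive control run at the same time under identical conditions.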

[3] = Tested for in vitro percent of 3'-fluoro-3'-deoxythymidine(FLT) formed upon incubation with glutathione; assay type: ADME
Method in brief: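 Test compound incubated with reduced glutathione at a 1:2 molar ratio in phosphate buffer, pH 7.4, 37 °C, 30 min. UV detection at 230 nm for the 5,6-dihydro compound and 265 nm for FLT.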

[4] = Selectivity index is the ratio of IC50 value to that of EC50 value; assay type: functional
Method in brief: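 CEM T4 lymphocytes infected with small amounts of HIV-1, with a full replication cycle needed for cell killing. EC50 is the concentration giving 50% survival of infected cells relative to uninfected untreated controls. IC50 is the concentration giving 50% survival of uninfected untreated CEM cells. SI = IC50/EC50. An AZT-treated control was run alongside.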

[5] = Selectivity index is the ratio of CC50 to that of EC50 (anti-hepatitis B virus activity in intracellular DNA); assay type: functional
Method in brief: (§1)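 Selectivity index calculated as CC50 (neutral red uptake, 2.2.15 cells, 9-day daily dosing) divided by EC50 from HBV DNA (extracellular virion DNA in line 3, intracellular DNA in line 4).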

[6] = (§2) Compound was tested in vitro against intracellular DNA hepatitis B virus of human liver cells; assay type: functional, cell-based
Method in brief: (§3)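 HBV-producing human liver 2.2.15 cells grown to confluence, then dosed daily for 9 continuous days with daily medium change. Medium collected at days 0, 3, 6 and 9 for extracellular virion HBV DNA. Cells lysed 24 h after day 9 for intracellular HBV genomic forms (replication). EC50 and EC90 derived from HBV DNA levels.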

[7] = Selectivity index is the ratio of CC50 to that of EC50 (anti-hepatitis B virus activity in extracellular DNA); assay type: functional; method in brief: as §1
[8] = (§4) Compound was tested in vitro against extracellular DNA hepatitis B virus of human liver cells; assay type: functional
Method in brief: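 2.2.15 cells (chronically HBV-producing human liver line) grown to confluence, then dosed daily for 9 continuous days with medium changed daily. Extracellular virion HBV DNA in medium sampled at days 0, 3, 6 and 9 and quantified; intracellular HBV genomic forms analysed from cells lysed 24 h after day 9.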

[9] = as §2; assay type: functional; method in brief: as §3
[10] = as §4; assay type: functional; method in brief: as §3; remark: listed apart in the source
[11] = Tested for in vitro cytotoxic concentration against hepatitis B irus replication in chronically HBV-producing human liver cells; assay type: functional
Method in brief: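 Confluent 2.2.15 cells dosed daily for 9 days as in the anti-HBV assay. Four concentrations in 3–10-fold steps, triplicate cultures, untreated controls on each plate, cell-free wells to correct for light scattering. Neutral red uptake read at 510 nm 24 h after day 9, relative to untreated cells. CC50 taken as the 50% cytotoxic concentration.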

MT4 = assay: Tested for in vitro cytopathic effect of HIV for MT-4 cells; assay type: functional, cell-based; details: Homo sapiens

| SMILES | pIC50 (CCRF-CEM [1]) | pEC50 (CCRF-CEM [2]) | FLT [3] [%] | Selectivity index [4] | Selectivity index [5] | pEC50 [6] | Selectivity index [7] | pEC50 [8] | EC90 [9] [µM] | EC90 [10] [µM] | CC50 [11] [µM] | pEC50 (MT4) |
| --- | --- | --- | --- | --- | --- | --- | --- | --- | --- | --- | --- | --- |
| CO[C@H]1N(C2CC(F)C(CO)O2)C(=O)NC(=O)[C@]1(C)Cl (some centres undefined) | < 3.10 | 5.26 | 0 | > 144 |  |  |  |  |  |  |  |  |
| Nc1ccn([C@H]2CC[C@@H](CO)O2)c(=O)n1 [ZALCITABINE] |  |  |  |  | 18 | 5.68 | 27 | 5.89 | 12 | 8.1 | 219 |  |
| CO[C@H]1N(C2CC(F)C(CO)O2)C(=O)NC(=O)[C@]1(C)Br (some centres undefined) | 5.76 | 8.28 | 10 | 328 | 18 | 4.89 | 21 | 5.22 | 42 | 36 | 765 |  |
| CC1(Br)C(=O)NC(=O)N([C@H]2C[C@H](F)[C@@H](CO)O2)C1N=[N+]=[N-] (mixture of isomers) | 4.00 | 7.84 | 95 | 7140 | 3.1 | 4.89 | 4.2 |  | 57 | 42 | 176 |  |
| CO[C@@H]1N(C2CC(F)C(CO)O2)C(=O)NC(=O)[C@@]1(C)Br (some centres undefined) | 5.01 | 8.49 | 10 | 2990 | 8.8 | 4.59 | 16 | 4.68 | 118 | 67 | 1040 |  |
| CO[C@H]1N(C2CC(F)C(CO)O2)C(=O)NC(=O)[C@@]1(C)Cl (some centres undefined) | < 3.10 | 4.42 | 0 | > 21 |  |  |  |  |  |  |  |  |
| CO[C@@H]1N(C2CC(F)C(CO)O2)C(=O)NC(=O)[C@@]1(C)I (some centres undefined) | 4.91 | 8.43 | 90 | 3250 |  |  |  |  |  |  |  |  |
| Cc1cn([C@H]2C[C@H](N=[N+]=[N-])[C@@H](CO)O2)c(=O)[nH]c1=O [ZIDOVUDINE] | 3.30 | 8.52 |  | 167000 |  |  |  |  |  |  |  | 8.40 |
| CO[C@H]1N(C2CC(F)C(CO)O2)C(=O)NC(=O)[C@]1(C)I (some centres undefined) | 4.24 | 4.30 | 50 | 1 |  |  |  |  |  |  |  |  |
